# ChEMBL document CHEMBL5325511, “Discovery of N-(4-(Aminomethyl)phenyl)-5-methylpyrimidin-2-amine Derivatives as Potent and Selective JAK2 Inhibitors” (ACS Med Chem Lett, 2023)
# Calls of active or inactive are those of the source. The rule behind the calls is not given here.
# How the values were obtained:
# [1] = target: T1, Receptor-type tyrosine-protein kinase FLT3 (Homo sapiens, UniProt P36888); test: Inhibition of FLT3 in human MOLM-13 cells; format: cell-based
# T1 sequence (P36888 whole entry): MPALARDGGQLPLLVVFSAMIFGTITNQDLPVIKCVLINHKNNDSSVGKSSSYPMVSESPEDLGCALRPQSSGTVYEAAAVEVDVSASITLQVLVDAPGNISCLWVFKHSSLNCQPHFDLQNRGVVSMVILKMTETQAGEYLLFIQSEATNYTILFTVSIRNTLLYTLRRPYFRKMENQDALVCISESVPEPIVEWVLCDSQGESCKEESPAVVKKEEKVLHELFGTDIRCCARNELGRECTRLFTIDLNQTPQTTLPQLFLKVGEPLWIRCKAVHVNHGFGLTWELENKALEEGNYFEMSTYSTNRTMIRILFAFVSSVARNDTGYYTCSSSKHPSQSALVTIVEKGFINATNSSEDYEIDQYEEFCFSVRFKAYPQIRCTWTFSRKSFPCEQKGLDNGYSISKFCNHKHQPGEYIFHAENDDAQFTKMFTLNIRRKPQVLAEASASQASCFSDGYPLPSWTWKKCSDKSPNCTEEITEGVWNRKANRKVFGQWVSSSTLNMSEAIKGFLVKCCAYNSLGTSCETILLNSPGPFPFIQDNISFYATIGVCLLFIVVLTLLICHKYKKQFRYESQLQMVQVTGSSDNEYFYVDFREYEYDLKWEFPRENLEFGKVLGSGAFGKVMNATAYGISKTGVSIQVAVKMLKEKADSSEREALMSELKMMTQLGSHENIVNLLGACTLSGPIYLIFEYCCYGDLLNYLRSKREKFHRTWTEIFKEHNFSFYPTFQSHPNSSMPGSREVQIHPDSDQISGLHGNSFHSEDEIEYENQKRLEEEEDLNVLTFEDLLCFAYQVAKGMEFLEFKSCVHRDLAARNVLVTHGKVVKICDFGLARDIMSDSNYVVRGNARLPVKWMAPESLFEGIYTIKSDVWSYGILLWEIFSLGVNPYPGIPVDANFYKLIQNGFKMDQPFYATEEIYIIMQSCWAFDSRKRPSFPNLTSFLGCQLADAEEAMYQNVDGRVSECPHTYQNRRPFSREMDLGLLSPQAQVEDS
# Procedure, shortened: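 Cell proliferation assay. IC50 is the concentration that inhibits proliferation by 50%, taken from dose–response curves. Mean ± SEM of at least three independent experiments.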
# [2] = Half life in Sprague-Dawley rat at 5 mg/kg, po measured upto 24 hrs by LC-MS/MS analysis; format: ADME, organism-based; conditions: in vivo, po, 5 mg/kg, 24 h
# Procedure, shortened: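 Sprague–Dawley rats, n = 5, dosed at 5 mg/kg as a solution in 2% ethanol and 1% Tween 80, pH 5.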
# [3] = target: Tyrosine-protein kinase Lck (Homo sapiens) (UniProt P06239); test: Inhibition of LCK (unknown origin)
# Tyrosine-protein kinase Lck (Homo sapiens), sequence (P06239 2-509 limits assumed): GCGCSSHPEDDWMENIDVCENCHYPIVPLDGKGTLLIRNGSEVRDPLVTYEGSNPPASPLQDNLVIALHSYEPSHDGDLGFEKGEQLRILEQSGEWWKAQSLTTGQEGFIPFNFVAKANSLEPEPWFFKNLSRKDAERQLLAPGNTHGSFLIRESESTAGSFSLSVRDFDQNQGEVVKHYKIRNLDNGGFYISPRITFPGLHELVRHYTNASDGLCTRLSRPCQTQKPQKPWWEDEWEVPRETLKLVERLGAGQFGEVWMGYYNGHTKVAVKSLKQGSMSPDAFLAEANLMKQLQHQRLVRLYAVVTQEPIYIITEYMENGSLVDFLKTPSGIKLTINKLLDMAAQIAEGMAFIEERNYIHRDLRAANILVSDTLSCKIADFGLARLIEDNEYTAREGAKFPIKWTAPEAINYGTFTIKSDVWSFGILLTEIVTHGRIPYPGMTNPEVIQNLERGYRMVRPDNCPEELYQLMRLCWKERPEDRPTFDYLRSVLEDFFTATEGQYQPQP
# Procedure, shortened: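 Kinase panel profiling (KinaseProfile, run by an outside contractor). The inhibitor was tested at 1 μM in duplicate against DMSO control. The value is % control, the percentage of kinase activity remaining.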
smiles,measurement,setting,value
C=CS(=O)(=O)NCc1ccc(Nc2ncc(C)c(-c3cnn(C(C)C)c3)n2)cc1,IC50,[1],583 nM
same,t1/2,[2],5.2 h
same,inhibition,[3],Active
